Test results published in ChEMBL document CHEMBL1142935, “Discovery of Ecopladib, an indole inhibitor of cytosolic phospholipase A2alpha” (J Med Chem, 2007).
Activity calls are given as the source filed them. The calls are words filed in the database; no cut-off is given here.

Target: T1, Cytosolic phospholipase A2 gamma (Homo sapiens) (UniProt Q9UP65)
T1 sequence (whole entry): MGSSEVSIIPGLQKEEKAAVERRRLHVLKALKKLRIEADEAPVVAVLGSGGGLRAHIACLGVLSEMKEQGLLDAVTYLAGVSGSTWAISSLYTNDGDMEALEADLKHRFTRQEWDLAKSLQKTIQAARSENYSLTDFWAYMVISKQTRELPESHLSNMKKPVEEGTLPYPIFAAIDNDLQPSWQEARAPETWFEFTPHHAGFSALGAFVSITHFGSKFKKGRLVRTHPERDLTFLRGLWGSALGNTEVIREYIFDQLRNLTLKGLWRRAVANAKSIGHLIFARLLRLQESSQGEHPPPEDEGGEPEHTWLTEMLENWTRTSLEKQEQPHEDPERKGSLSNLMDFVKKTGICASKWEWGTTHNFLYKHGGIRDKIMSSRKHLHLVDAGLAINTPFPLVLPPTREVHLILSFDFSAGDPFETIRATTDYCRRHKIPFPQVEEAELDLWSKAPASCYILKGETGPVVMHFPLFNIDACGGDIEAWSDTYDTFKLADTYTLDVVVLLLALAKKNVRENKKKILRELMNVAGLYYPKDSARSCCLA
Test: Inhibition of cPLA2 gamma in PAPC liposome at 1 uM
In short: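 Isoform selectivity tested with PAPC (1-palmitoyl-2-arachidonyl-sn-glycero-3-phosphocholine) liposome substrate assays for cPLA2β and cPLA2γ.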

O=C(O)c1ccc(OCCc2c(CCNS(=O)(=O)Cc3ccc(Cl)c(Cl)c3)n(C(c3ccccc3)c3ccccc3)c3ccc(Cl)cc23)cc1 [ECOPLADIB]
Activity: inactive
